Bioassay records deposited in PubChem by several laboratories.
VIM-2 inhibitor – VIM-2 metallo-beta-lactamase inhibitors, primary screen, biochemical, epi-absorbance readout, Pseudomonas aeruginosa enzyme | purified VIM-2, nitrocefin hydrolysis, epi-absorbance fluorescence | inhibition, % at 5.6 µM | actives 0.89% (n = 290,000);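 active = inhibition above the mean of all tested compounds plus 3 SD, cutoff set per screening run, cut at about 7.5% in these data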;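 also: red hydrolysis product quenches plate fluorescence so inhibitors raise well fluorescence; 0% = enzyme with DMSO and 100% = DMSO without enzyme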
PLCg1 inh – PLC-gamma1 enzyme inhibitors, primary screen, biochemical, fluorescence, purified enzyme. 1-phosphatidylinositol 4,5-bisphosphate phosphodiesterase gamma-1 (Homo sapiens), P19174. fluorogenic substrate. inhibition, % at 12.2 µM. actives 0.84% (n = 370,000). AID 720700, 2013; in the data active = inhibition above about 9.5%
PLC-beta3 inh – human PLC-beta3 inhibitors, primary screen, biochemical, fluorescence. 1-phosphatidylinositol 4,5-bisphosphate phosphodiesterase beta-3 (Homo sapiens), Q01970. Purified PLC-beta3, fluorogenic substrate. inhibition, % at 12.2 µM. actives 0.18% (n = 370,000). AID 720704, 2013; in the data active = inhibition above about 11%;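 also: 0% = median of compound wells on plate and 100% = full blocker control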
IMP-1 inh-1 – IMP-1 metallo-beta-lactamase inhibitors, primary screen, biochemical, epi-absorbance readout, Pseudomonas aeruginosa enzyme | metallo-beta-lactamase IMP-1 (Pseudomonas aeruginosa) | purified IMP-1, nitrocefin hydrolysis, epi-absorbance fluorescence | inhibition, % at 5.6 µM | actives 0.45% (n = 290,000) | AID 1556, 2009;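 active = inhibition above the mean plus 3 SD of all compounds in the same screening run, cut at about 4.5% in these data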;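 also: 0% = IMP-1 with DMSO and 100% = DMSO wells lacking enzyme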
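System: Purified recombinant IMP-1 metallo-beta-lactamase enzyme | Measured by: Fluorescence quenching readout, ex 480/em 530 nm | Replication: Singlicate | Incubation: 15 min preincubation plus 25 min reaction at 25 °C | Evaluation: Percent inhibition from optical density relative to buffer-blank wells | Benchmarks: DMSO with and without IMP-1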
PvdQ acylase – P. aeruginosa PvdQ acylase inhibitors, primary screen, biochemical, fluorescence, plate reader and imaging, single point. purified PvdQ acylase. actives 0.063% (n = 340,000). PvdQ acylase [Pseudomonas aeruginosa LESB58]. inhibition, % at 10 µM; in the data active = inhibition above about 30%, passing the limit was not always enough;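 also: 0% = vehicle neutral wells and 100% = reference inhibitor wells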
IMP-1 inh-2 – IMP-1 metallo-beta-lactamase inhibitors, confirmation, selectivity assay for selective VIM-2 inhibitor project, biochemical, epi-absorbance readout, triplicate; shares compounds with VIM-2 inhibitor; purified IMP-1, nitrocefin hydrolysis, epi-absorbance fluorescence; inhibition, % at 5.6 µM; 1,300 tested, under 10 active; AID 1856, 2009; call rule not given here;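 also: 0% = enzyme with vehicle and 100% = vehicle without enzyme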
VIM-2 FRET ctr – VIM-2 inhibitors in FRET format, confirmation, artefact control for selective VIM-2 inhibitor project, biochemical, epi-absorbance artifact exclusion | inhibition, % at 5.6 µM | actives 23% (n = 1,300) | purified VIM-2, CCF2 FRET substrate hydrolysis | shares compounds with VIM-2 inhibitor;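 active = inhibition above the mean of all tested compounds plus 3 SD, cut at about 19% in these data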;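 also: 0% = VIM-2 plus DMSO and 100% = no enzyme wells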
TEM-1 counter – TEM-1 serine beta-lactamase inhibitors, counter-screen for VIM-2 inhibitor project, biochemical, epi-absorbance, HTS; shares compounds with VIM-2 inhibitor; Purified TEM-1, nitrocefin hydrolysis, epi-absorbance fluorescence; inhibition, % at 5.6 µM; actives 3% (n = 1,300); AID 1866, 2009;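 active = inhibition above that campaign's mean inhibition plus 3 SD, cut at about 0.46% in these data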;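 also: 0% = TEM-1 with DMSO and 100% = TEM-1 with 100 µM potassium clavulanate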
Target sequence (P62593 whole entry, looked up): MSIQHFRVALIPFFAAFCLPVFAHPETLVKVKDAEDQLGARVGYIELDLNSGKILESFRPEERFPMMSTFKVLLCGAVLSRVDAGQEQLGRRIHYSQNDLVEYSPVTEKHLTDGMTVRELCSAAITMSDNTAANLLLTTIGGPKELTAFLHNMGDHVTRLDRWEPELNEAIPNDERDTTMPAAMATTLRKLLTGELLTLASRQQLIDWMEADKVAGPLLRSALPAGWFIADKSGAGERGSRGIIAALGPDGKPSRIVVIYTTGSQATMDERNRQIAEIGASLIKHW
VIM-2 confirm 2 – VIM-2 metallo-beta-lactamase inhibitors, confirmation, biochemical, epi-absorbance, hits shared with IMP-1 screen; shares compounds with VIM-2 inhibitor; purified VIM-2, nitrocefin hydrolysis; inhibition, % at 5.6 µM; actives 96% (n = 1,300); AID 2187, 2009;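 active = inhibition of the VIM-2 beta-lactamase enzyme above about 11% from the earlier first-round screen, limit read from the data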;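 also: 0% = VIM-2 with DMSO and 100% = buffer wells without enzyme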
Active calls of the source: *; i = inactive; x = no result given. Shown are actives, neighbours in structure and some others; about 2% of the full set was active somewhere.

SMILES	VIM-2 inhibitor	PLCg1 inh	PLC-beta3 inh	IMP-1 inh-1	PvdQ acylase	others
COc1ccc(CC(=O)Nc2nc(-c3ccncc3)cs2)cc1	-3	-5	-4	6.7*	-5
CCCCn1c(SCC(=O)Nc2cc(C)on2)nnc1-c1cccs1	1	2	-2	0	-8
COc1ccc(N2CCN(CCCNC(=O)CCc3ccc(F)cc3)CC2)cc1	x	1	2	x	x
CN1CCN(S(=O)(=O)c2ccc(NC(=S)NC(=O)c3ccccc3)cc2)CC1	34*	4	3	0	-8	IMP-1 inh-2=-2;VIM-2 FRET ctr=-2;TEM-1 counter=-6;VIM-2 confirm 2=63*
CCOc1ccc2nc(C)cc(Nc3ccc4c(c3)OCCO4)c2c1	18*	1	-7	-3	9	IMP-1 inh-2=-3;VIM-2 FRET ctr=-1;TEM-1 counter=-5;VIM-2 confirm 2=31*
Cc1ccsc1-c1n[nH]c(=S)n1C1CCCCC1	31*	1	0	-4	-1	IMP-1 inh-2=-3;VIM-2 FRET ctr=57*;TEM-1 counter=-6;VIM-2 confirm 2=42*
CCOC(=O)c1c(CN2CCN(C)CC2)n(C)c2cc(Br)c(OC)cc12	7	2	2	-1	1
Cc1occc1-c1n[nH]c(=S)n1-c1ccccc1	8.7*	-2	-1	-5	-18
CC1=NN(c2ccc(N)cc2)C(=O)C1	-4	-6	-9	-2	5
O=C(c1ccccc1)N1CCC2CCN(CCc3ccccc3)CC21 (centres undefined)	x	5	6	x	x
COc1cnc(-c2ccccn2)nc1Oc1cccc(Cl)c1	17*	4	2	-4	1	IMP-1 inh-2=-4;VIM-2 FRET ctr=-31;TEM-1 counter=-4;VIM-2 confirm 2=36*
OCCCc1n[nH]c(=S)n1-c1ccccc1	23*	-2	-4	-2	-5	IMP-1 inh-2=-3;VIM-2 FRET ctr=38*;TEM-1 counter=-7;VIM-2 confirm 2=27*
CC(C)[C@H](NC(=O)N1CC(=O)Nc2ccccc21)C(=O)N[C@H](Cc1c[nH]c2ccccc12)C(=O)O	13*	-1	-1	1	-11	IMP-1 inh-2=-1;VIM-2 FRET ctr=22*;TEM-1 counter=-1;VIM-2 confirm 2=12*
Cc1c(OC(C)C(=O)NCc2ccncc2)ccc2c3c(c(=O)oc12)CCCC3 (centres undefined)	51*	-6	-16	-2	-17	IMP-1 inh-2=-3;VIM-2 FRET ctr=17;TEM-1 counter=-11;VIM-2 confirm 2=62*
O=C(OCc1ccccc1)C1=[N+]([O-])OC(C(=O)OCc2ccccc2)C1c1c[nH]c2ccccc12 (centres undefined)	13*	-1	-4	-1	-27	IMP-1 inh-2=-2;VIM-2 FRET ctr=-7;TEM-1 counter=0;VIM-2 confirm 2=4
CCOC(=O)N=S(N)(=O)c1ccccc1 (centres undefined)	23*	3	4	-2	-9	IMP-1 inh-2=-2;VIM-2 FRET ctr=51*;TEM-1 counter=-5;VIM-2 confirm 2=34*
S=c1[nH]nc(-c2ccccc2)n1CC1CCCO1 (centres undefined)	30*	4	-2	-7	0	IMP-1 inh-2=-3;VIM-2 FRET ctr=48*;TEM-1 counter=-6;VIM-2 confirm 2=32*
Cc1c(C(=O)Nc2cccc(N(C)S(C)(=O)=O)c2)cccc1[N+](=O)[O-]	-1	14*	14*	-3	-14
COc1ccccc1/C=C/C=C1\Oc2c(ccc(O)c2CN2CCN(CCO)CC2)C1=O	2	-366	-449	27*	14
CNc1nc(Cl)nc(Nc2ccccc2)n1	-2	-1	1	-4	2
O=C(NC1CCCCC1)c1cc2nc(-c3ccco3)cc(C(F)(F)F)n2n1	-2	x	x	-6	-15
Cc1ccc(S(=O)(=O)c2cccc(S(=O)(=O)N3CCOCC3)c2)cc1S(=O)(=O)N1CCOCC1	0	2	-1	-3	-8
Cc1csc(NC(=O)c2ccc(COc3ccccc3F)o2)n1	x	-8	-13	x	x
CCn1c2ccc(C)cc2c2nnc(SCCN3CCCCC3)nc21	26*	-8	-9	-4	4	IMP-1 inh-2=-3;VIM-2 FRET ctr=3;TEM-1 counter=-7;VIM-2 confirm 2=35*
Cc1cc(OCC(=O)NCCCn2ccnc2)c2c(C)cc(=O)oc2c1	28*	-149	-228	-2	-12	IMP-1 inh-2=-4;VIM-2 FRET ctr=-3;TEM-1 counter=-5;VIM-2 confirm 2=36*
SMILES	VIM-2 inhibitor	PLCg1 inh	PLC-beta3 inh	IMP-1 inh-1	PvdQ acylase	others
Cc1cc(NCCCn2ccnc2)n2c(nc3ccccc32)c1C#N	82*	-336	-352	-3	-11	IMP-1 inh-2=-2;VIM-2 FRET ctr=-13;TEM-1 counter=-7;VIM-2 confirm 2=89*
COc1ccc(/C=C2/SC(=S)N(CCCC(=O)N3CCN(C)CC3)C2=O)cc1	17*	-2	-10	1	-9	IMP-1 inh-2=-2;VIM-2 FRET ctr=4;TEM-1 counter=-6;VIM-2 confirm 2=31*
O=C(O)CCC(=O)NNC(=O)c1cccc(Cl)c1	-4	-2	-2	-3	-7
O=C(COc1cc2oc(=O)c3c(c2cc1Cl)CCC3)NCCN1CCOCC1	23*	2	-8	1	1	IMP-1 inh-2=-2;VIM-2 FRET ctr=0;TEM-1 counter=-6;VIM-2 confirm 2=30*
Oc1c(Cl)cc(CN2CCCCC2)c2cccnc12	15*	x	x	-2	-12	IMP-1 inh-2=-4;VIM-2 FRET ctr=4;TEM-1 counter=-6;VIM-2 confirm 2=17*
CC(Oc1cc2oc(=O)c3c(c2cc1Cl)CCC3)C(=O)NCc1ccncc1 (centres undefined)	16*	-2	-11	0	-6	IMP-1 inh-2=-2;VIM-2 FRET ctr=4;TEM-1 counter=-6;VIM-2 confirm 2=22*
CCCCOc1ccc(C(=O)NC2CCCCN(C(C)C)C2=O)cc1 (centres undefined)	x	-1	-1	x	x
COc1ccc(-c2cc3c(=O)n(CC(=O)N4CCN(C)CC4)ncn3n2)cc1	17*	-4	-10	-5	2	IMP-1 inh-2=-3;VIM-2 FRET ctr=-2;TEM-1 counter=-5;VIM-2 confirm 2=31*
CCOC(=O)c1cccc(NC(=O)CN(C)S(=O)(=O)c2ccc(Br)s2)c1	x	2	0	x	x
Cc1cc(C)c2c(n1)nn1c(NCCCN(C)C)cc(C)nc21	19*	i	i	-2	-21	IMP-1 inh-2=-4;VIM-2 FRET ctr=-3;TEM-1 counter=-7;VIM-2 confirm 2=31*
COC(=O)c1cc2c(c3c4ccccc4n(S(=O)(=O)c4ccc(C)cc4)c13)C(=O)N(CC(C)C)C2	x	-18	-24	x	x
CCOC(=O)c1cccc(NC(=O)CN(C)S(=O)(=O)c2cc(OC)ccc2OC)c1	x	-2	2	x	x
O=C(NC1CCCCN(Cc2cccc(Cl)c2)C1=O)c1ccccc1 (centres undefined)	x	2	2	x	x
FC(F)(F)c1nc(-c2ccncc2)ncc1-c1nnnn1-c1ccccc1	-3	2	2	-2	-10
Oc1c(Br)cc(/C=N/n2c(-c3ccccc3)n[nH]c2=S)c(O)c1Br	34*	x	x	-5	5	IMP-1 inh-2=-3;VIM-2 FRET ctr=58*;TEM-1 counter=-8;VIM-2 confirm 2=43*
